From ChEMBL document CHEMBL1124191, “Design of rat renin inhibitory peptides” (J Med Chem, 1988)
*1 amine or outer side, *2 acyl side, *3 side chain or, on linkers, in order; H or OH if unused. Where a SMILES comes first, the peptide text is derived from it. [ ]: non-standard residue; d: D form. Ahppa(3S,4S) = O=C(C[C@H](O)[C@H](Cc1ccccc1)N[*:1])[*:2]; ACHPA = O=C(C[C@H](O)[C@H](CC1CCCCC1)N[*:1])[*:2]; Sta = CC(C)C[C@H](N)[C@@H](O)CC(=O)O; Cha = N[C@@H](CC1CCCCC1)C(=O)O; Chg = N[C@H](C(=O)O)C1CCCCC1

target: T1, Renin (Rattus norvegicus, UniProt P08424); test: Inhibitory activity against rat plasma renin in vitro.; type: cell-free
T1 sequence (P08424 whole entry): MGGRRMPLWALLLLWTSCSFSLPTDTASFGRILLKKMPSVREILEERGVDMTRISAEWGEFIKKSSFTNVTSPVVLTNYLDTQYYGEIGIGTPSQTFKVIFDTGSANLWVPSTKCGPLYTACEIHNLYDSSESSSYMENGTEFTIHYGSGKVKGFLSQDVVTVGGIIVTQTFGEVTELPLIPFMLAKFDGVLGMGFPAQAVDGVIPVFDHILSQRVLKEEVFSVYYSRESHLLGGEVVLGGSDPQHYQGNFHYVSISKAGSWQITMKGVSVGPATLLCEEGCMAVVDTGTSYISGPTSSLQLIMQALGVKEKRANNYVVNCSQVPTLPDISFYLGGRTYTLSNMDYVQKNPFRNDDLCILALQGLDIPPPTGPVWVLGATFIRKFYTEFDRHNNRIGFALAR
In short: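 Pooled EDTA rat plasma with added PMSF 5 mM, 8-hydroxyquinoline 3 mM and extra EDTA 5 mM, at pH 7.4, mixed with serial 1:10 peptide dilutions (Tris/DMSO), split, and incubated 1 h at 37 and 0 °C.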

Compound	IC50 [µM]
CC[C@H](C)[C@H](NC(=O)C[C@H](O)[C@H](CC(C)C)NC(=O)[C@H](Cc1c[nH]cn1)NC(=O)[C@H](Cc1ccccc1)NC(=O)[C@@H]1CCCN1C(=O)[C@H](Cc1c[nH]cn1)NC(=O)[C@@H]1CCCN1)C(=O)N[C@@H](Cc1ccccc1)C(N)=O (H-PHPFH[Sta]IF-NH2)	10
CC(=O)N[C@H](C(=O)N1CCC[C@H]1C(=O)N[C@@H](Cc1ccccc1)C(=O)N[C@H](C(=O)N[C@@H](CC(C)C)[C@@H](O)CC(=O)N[C@@H](CC(C)C)C(=O)N[C@@H](Cc1ccccc1)C(N)=O)C(C)C)C1CCCCC1 (Ac-[Chg]PFV[Sta]LF-NH2)	0.28
CC(=O)N[C@@H](Cc1c[nH]cn1)C(=O)N1CCC[C@H]1C(=O)N[C@@H](Cc1ccccc1)C(=O)N[C@@H](Cc1c[nH]cn1)C(=O)N[C@@H](CC(C)C)[C@@H](O)CC(=O)N[C@H](C(=O)N[C@@H](Cc1ccccc1)C(N)=O)C(C)C (Ac-HPFH[Sta]VF-NH2)	2.8
CC(=O)N[C@@H](Cc1c[nH]cn1)C(=O)N1CCC[C@H]1C(=O)N[C@@H](Cc1ccccc1)C(=O)N[C@H](CC(C)C)C(=O)N[C@@H](CC(C)C)[C@@H](O)CC(=O)N[C@@H](CC(C)C)C(=O)N[C@@H](Cc1ccccc1)C(N)=O	~1000
CC(=O)N[C@@H](Cc1c[nH]cn1)C(=O)N1CCC[C@H]1C(=O)N[C@@H](Cc1ccccc1)C(=O)N[C@@H](Cc1c[nH]cn1)C(=O)N[C@@H](CC(C)C)[C@@H](O)CC(=O)N[C@@H](CC(C)C)C(=O)N[C@@H](CC1CCCCC1)C(N)=O (Ac-HPFH[Sta]L[Cha]-NH2)	0.16
CC(C)C[C@H](NC(=O)C[C@H](O)[C@H](CC(C)C)NC(=O)[C@H](Cc1c[nH]cn1)NC(=O)[C@H](Cc1ccccc1)NC(=O)[C@@H]1CCCN1C(=O)[C@H](Cc1c[nH]cn1)NC(=O)[C@@H]1CCCN1)C(=O)N[C@@H](Cc1ccc(O)cc1)C(=O)N[C@@H](Cc1ccc(O)cc1)C(N)=O (H-PHPFH[Sta]LYY-NH2)	0.775
CC[C@H](C)[C@H](NC(=O)C[C@H](O)[C@H](Cc1ccccc1)NC(=O)[C@H](Cc1c[nH]cn1)NC(=O)[C@H](Cc1ccccc1)NC(=O)[C@@H]1CCCN1C(=O)[C@H](Cc1c[nH]cn1)NC(=O)[C@@H]1CCCN1)C(=O)N[C@@H](Cc1ccccc1)C(N)=O (H-PHPFH[Ahppa(3S,4S)]IF-NH2)	0.37
CC(=O)N[C@@H](Cc1c[nH]cn1)C(=O)N1CCC[C@@H]1C(=O)N[C@@H](Cc1ccccc1)C(=O)N[C@H](C)C(=O)N[C@@H](CC(C)C)[C@@H](O)CC(=O)N[C@@H](CC(C)C)C(=O)N[C@@H](Cc1ccccc1)C(N)=O	~1000
CC[C@H](C)[C@H](NC(=O)C[C@H](O)[C@H](CC1CCCCC1)NC(=O)[C@H](Cc1c[nH]cn1)NC(=O)[C@H](Cc1ccccc1)NC(=O)[C@@H]1CCCN1C(=O)[C@H](Cc1c[nH]cn1)NC(=O)[C@@H]1CCCN1)C(=O)N[C@@H](Cc1ccccc1)C(N)=O (H-PHPFH[ACHPA]IF-NH2)	0.065

Other lines, results leading:

IC50 [µM]	Compound
0.27	CC(=O)N[C@@H](Cc1cnc[nH]1)C(=O)N1CCC[C@H]1C(=O)N[C@@H](Cc1ccccc1)C(=O)N[C@@H](Cc1cnc[nH]1)C(=O)N[C@@H](CC(C)C)[C@@H](O)CC(=O)N[C@@H](CC(C)C)C(=O)N[C@H](C(N)=O)C(C)C (Ac-HPFH[Sta]LV-NH2)
0.21	CC(=O)N[C@@H](Cc1cnc[nH]1)C(=O)N1CCC[C@H]1C(=O)N[C@@H](Cc1ccccc1)C(=O)N[C@@H](Cc1cnc[nH]1)C(=O)N[C@@H](CC(C)C)[C@@H](O)CC(=O)N[C@@H](CC(C)C)C(=O)N[C@@H](Cc1ccccc1)C(N)=O
2.5	CC(=O)N[C@@H](Cc1cnc[nH]1)C(=O)N1CCC[C@H]1C(=O)N[C@@H](Cc1ccccc1)C(=O)N[C@H](C(=O)N[C@@H](CC(C)C)[C@@H](O)CC(=O)N[C@@H](CC(C)C)C(=O)N[C@@H](Cc1ccccc1)C(N)=O)C1CCCCC1 (Ac-HPF[Chg][Sta]LF-NH2)
0.24	CC(=O)N[C@@H](Cc1cnc[nH]1)C(=O)N1CCC[C@H]1C(=O)N[C@@H](Cc1c[nH]c2ccccc12)C(=O)N[C@@H](Cc1cnc[nH]1)C(=O)N[C@@H](CC(C)C)[C@@H](O)CC(=O)N[C@@H](CC(C)C)C(=O)N[C@@H](Cc1ccccc1)C(N)=O (Ac-HPWH[Sta]LF-NH2)
